Experimental data taken from ChEMBL document CHEMBL4402603, “Structure-Activity Relationship of SPOP Inhibitors against Kidney Cancer” (J Med Chem, 2020).
Calls of active or inactive are those of the source. The rule behind the calls is not given here.

Legend:
[1] = target: Speckle-type POZ protein (Homo sapiens) (UniProt O43791); experiment: Binding affinity to recombinant N-terminal GST/His-tagged SPOP (unknown origin) MATH binding domain expressed in Escherichia coli BL21 (DE3) assessed as change in melting temperature at 1 fold compound by SYPRO Orange dye based differential scanning fluorimetry (reference value: -1.7 degreeC)
Speckle-type POZ protein (Homo sapiens), sequence (O43791 whole entry, the tested form may be a part): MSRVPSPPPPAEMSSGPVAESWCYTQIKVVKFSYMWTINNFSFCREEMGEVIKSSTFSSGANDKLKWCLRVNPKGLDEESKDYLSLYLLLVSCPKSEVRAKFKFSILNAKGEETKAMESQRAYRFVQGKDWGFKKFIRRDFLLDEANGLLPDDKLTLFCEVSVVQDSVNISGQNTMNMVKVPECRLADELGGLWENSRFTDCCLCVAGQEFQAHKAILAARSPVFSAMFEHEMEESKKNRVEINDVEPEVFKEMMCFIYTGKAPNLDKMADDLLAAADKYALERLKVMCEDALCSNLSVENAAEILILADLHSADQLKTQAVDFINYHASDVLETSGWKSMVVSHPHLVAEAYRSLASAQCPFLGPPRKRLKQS

[2] = target: Speckle-type POZ protein (Homo sapiens) (UniProt O43791); experiment: Inhibition of SPOP signalling in human OS-RC2 cells assessed as accumulation of PTEN incubated for 12 hrs by Western blot analysis; type: cell-based
Summary of the method: (§1)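 Cells treated with SPOP inhibitor at different concentrations for 12 hr, lysed in RIPA, protein by BCA. Samples run on 12% SDS-PAGE, blotted to nitrocellulose, primary antibody overnight at 4 °C, HRP secondary, ECL detection. GAPDH loading control. Triplicate experiments.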

[3] = Selectivity index, ratio of IC50 for human A549 to IC50 for human A498 cells
[4] = target: Speckle-type POZ protein (Homo sapiens) (UniProt O43791); experiment: Inhibition of SPOP signalling in human A498 cells assessed as accumulation of PTEN incubated for 12 hrs by Western blot analysis; type: cell-based; summary of the method: as §1
NCI-H1299 = experiment: Cytotoxicity against human H1299 cells assessed as reduction in cell viability incubated for 72 hrs by MTT assay; type: cell-based; conditions: NCI-H1299, 72 h
Summary of the method: (§2)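 Cells maintained in DMEM/10% FBS at 37 °C, 5% CO2. Cell proliferation quantified by MTT after 72 hr compound exposure, A490 read. Untreated cells = 100%. Mean ± SD, n = 3.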

[5] = target: T1, Speckle-type POZ protein/PTEN (Homo sapiens) (UniProt P60484+O43791); experiment: Inhibition of SPOP/PTEN interaction in human HEK293T cells assessed as reduction in PTEN level incubated for 8 hrs by Western blot analysis; type: cell-based
T1 sequence (O43791 whole entry, looked up): as the sequence (O43791 whole entry, the tested form may be a part) above
T1 sequence (P60484 whole entry, looked up): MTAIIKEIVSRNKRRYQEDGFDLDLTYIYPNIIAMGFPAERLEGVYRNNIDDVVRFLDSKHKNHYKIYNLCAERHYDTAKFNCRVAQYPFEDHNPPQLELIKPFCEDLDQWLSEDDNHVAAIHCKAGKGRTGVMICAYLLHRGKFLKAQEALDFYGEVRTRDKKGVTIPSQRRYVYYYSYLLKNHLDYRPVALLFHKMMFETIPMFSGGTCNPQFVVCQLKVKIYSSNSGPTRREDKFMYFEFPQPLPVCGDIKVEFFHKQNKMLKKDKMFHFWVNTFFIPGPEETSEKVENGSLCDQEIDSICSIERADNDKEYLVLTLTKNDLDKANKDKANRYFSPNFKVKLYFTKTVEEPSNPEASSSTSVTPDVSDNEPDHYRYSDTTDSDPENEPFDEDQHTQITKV

[6] = target: Speckle-type POZ protein (Homo sapiens) (UniProt O43791); experiment: Inhibition of SPOP signalling in human A498 cells assessed as reduction in AKT phosphorylation at 0.5 to 10 uM incubated for 12 hrs by Western blot analysis; type: cell-based
Summary of the method: (§3)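 Cells exposed 12 hr to inhibitor at graded concentrations, RIPA lysates normalized by BCA. 12% SDS-PAGE, nitrocellulose transfer, milk block, primary antibody at 4 °C overnight, HRP secondary, ECL. GAPDH loading control.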

[7] = target: T1, Speckle-type POZ protein/PTEN (Homo sapiens); experiment: Inhibition of SPOP/PTEN interaction in human HEK293T cells assessed as reduction in SPOP level incubated for 12 hr by co-immunoprecipitation based Western blot analysis
[8] = target: Speckle-type POZ protein (Homo sapiens) (UniProt O43791); experiment: Inhibition of SPOP signalling in human OS-RC2 cells assessed as effect of DUSP7 mRNA expression at 1 to 10 uM incubated for 12 hrs by qRT-PCR analysis; type: cell-based
[9] = target: Speckle-type POZ protein (Homo sapiens) (UniProt O43791); experiment: Inhibition of SPOP signalling in human A498 cells assessed as reduction in ERK phosphorylation at 0.5 to 10 uM incubated for 12 hrs by Western blot analysis; type: cell-based; summary of the method: as §3
Hs 766 = experiment: Cytotoxicity against human Hs766T cells assessed as reduction in cell viability incubated for 72 hrs by MTT assay; type: cell-based; conditions: Hs 766, 72 h; summary of the method: as §2
[10] = target: Speckle-type POZ protein (Homo sapiens) (UniProt O43791); experiment: Inhibition of SPOP signalling in human OS-RC2 cells assessed as effect on total AKT level at 0.5 to 15 uM incubated for 12 hrs by Western blot analysis; type: cell-based; summary of the method: as §3
OS-RC-2 = experiment: Antiproliferative activity against human OS-RC2 cells assessed as reduction in cell viability at 30 uM incubated for 72 hrs by MTT assay relative to control; type: functional; conditions: OS-RC-2, 72 h
Summary of the method: (§4)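 MTT read-out. Cells seeded at 1,000-2,200/well, grown 12 hr at 37 °C, then compound added for 72 hr. MTT for 4 hr, formazan dissolved in DMSO, absorbance at 490 nm. Untreated-cell OD taken as 100% proliferation; inhibition reported at 30 μM.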

A498 = experiment: Antiproliferative activity against human A498 cells assessed as reduction in cell viability at 30 uM incubated for 72 hrs by MTT assay relative to control; type: functional; conditions: A498, 72 h; summary of the method: as §4
[11] = Selectivity index, ratio of IC50 for human Hs766T to IC50 for human A498 cells

For `Cc1cccn2c(=O)c3cc(C(=O)NCCN4CCN(C)CC4)c(=N)n(CCc4cccs4)c3nc12`, the ΔTm [1] was 2.7 °C, the inhibition [2] was “Dose-dependent effect” and the “Ratio IC50” value [3] was >5. For the same compound, the inhibition [4] was “Dose-dependent effect”, the IC50 (NCI-H1299) was 10.7 µM and the inhibition [5] was “Dose-dependent effect”. For the same compound, the inhibition [6] was “Active”, the inhibition [7] was “Dose-dependent effect” and the inhibition [8] was “inactive”. For the same compound, the inhibition [9] was “Active”, the IC50 (Hs 766) was 14.5 µM and the inhibition [10] was “inactive”. The inhibition at 30 µM (OS-RC-2) was 90%, the inhibition at 30 µM (A498) was 85% and the “Ratio IC50” value [11] was >5.
